HSF1 inhib – HSF1 inhibition; NIH3T3-HGL HSE-luciferase, MG132-induced, luminescence 8 h; stronger effect = lower value; actives 0.77% (n = 300,000); activity change, negative = inhibition, % at 7.5 µM (by protocol); AID 2098;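 active means more than half of replicate wells show activity change below -50%, luminescence cut by over half; inconclusive means some wells, but at most half, below -50%; inactive means no replicate well below -50%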;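 further: luciferase reports HSF-1 transcriptional activity via heat shock element; 0% = median of DMSO wells and -100% = zero luminescence signal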
T cruzi repl – T. cruzi replication inhibition; T. cruzi beta-gal in NIH3T3, luminescence, 90 h; actives 1.4% (n = 300,000); AID 1885; inhibition, % (no concentration beside the values);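 active means mean inhibition across valid replicates above about 55%, limit read from the data; inconclusive means mean below that limit but half or more replicates reach it; inactive means mean below it, under half of replicates reach it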;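 further: signal also drops with host cell toxicity which is not excluded here; 0% = plate median of DMSO wells and 100% = zero luminescence signal; higher percent means less beta-gal luminescence so fewer parasites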
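System: NIH/3T3 fibroblasts plus reporter T. cruzi. Medium: DMEM plus 2% FBS. Probe or stimulus: 5000 reporter trypomastigotes per well. Compound: single 50 nL compound addition per well in DMSO. Incubation: co-culture of at least 90 h after 3 h attachment. Detection: GalScreen β-gal luminescence, detergent lysis, 60 min. Evaluation: parasite load inhibition, %.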
HIF activator – HIF pathway transcriptional activation; U2OS HRE-luciferase reporter, luminescence; normalized: DMSO 0%, desferrioxamine 100%; activation, % at 7.5 µM (by protocol); actives 0.32% (n = 300,000); AID 1910;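 active means mean activation of at least 10% of the iron chelator positive control signal, with at least half of replicates also reaching 10%; inconclusive means mean and replicate majority disagree about reaching 10%; inactive means mean and most replicates under 10%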
HSF1 activator – increases HSF-1 driven luciferase reporter signal; NIH3T3-HGL HSF-1 luciferase reporter, MG132, 8 h; 100% = twice DMSO control signal; activation, % at 9 µM; actives 1.7% (n = 300,000); AID 504408;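 active means mean replicate activation of at least 50% with a set share of replicates each reaching 50%; inconclusive means only one of those two conditions met; inactive means mean below 50% and too few replicates reaching it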;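 further: 0% = median of the neutral control wells and 100% = twice that signal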
Calb FLC – affects C. albicans growth with fluconazole | C. albicans CaCi-2 + fluconazole, Alamar Blue growth, 48 h | growth inhibition, % (test concentration not listed) | actives 0.57% (n = 300,000);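 active means growth inhibition above about 58% in most replicates, limit read from the data, passing the limit was not always enough; inconclusive means exactly half the replicates above a set limit; inactive means most replicates below a set limit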;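 further: all wells also contain fluconazole at 8 µg/ml as a sub-toxic cotreatment; 0% = median of DMSO wells and 100% = median of geldanamycin control wells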
* hit, by the source's call. The list is not random: actives were taken first. Their share in the collection is about 4.4%.

O=C(Nc1ccc(NC(=O)c2ccc([N+](=O)[O-])o2)cc1Cl)c1ccco1 was read as HSF1 inhib 121, T cruzi repl 13, HIF activator 1, HSF1 activator 162* and Calb FLC -1.
COC(=O)Cn1c(C)nc([N+](=O)[O-])c1Br was read as HSF1 inhib 9, T cruzi repl -2, HIF activator 1, HSF1 activator 4 and Calb FLC 11.
`Cc1cccc(N2NC(=O)/C(=C/c3ccc(-c4ccc(Cl)c(C(=O)O)c4)o3)C2=O)c1` gave HSF1 inhib -5, T cruzi repl -14, HIF activator 0, HSF1 activator 1 and Calb FLC 103*.
`Cc1ccc2sc(N(CCCN(C)C)C(=O)CN3C(=O)c4ccccc4C3=O)nc2c1C` gave HSF1 inhib -1, T cruzi repl 58*, HIF activator 0, HSF1 activator 2 and Calb FLC -3.
COc1cc(C(=O)Nc2ccccc2N2CCCCC2)cc(OC)c1OC was read as HSF1 inhib -2, T cruzi repl 21, HIF activator 0, HSF1 activator 1 and Calb FLC 5.
C/C(=N\Nc1cc(N2CCOCC2)nc(C)n1)c1ccc(F)cc1 was read as HSF1 inhib -8, T cruzi repl 37, HIF activator -1, HSF1 activator -2 and Calb FLC 5.
`COc1ccc(C(=O)N2CCN=C2SCc2cccnc2)cc1OC` gave HSF1 inhib -66*, T cruzi repl -23, HSF1 activator -75 and Calb FLC -1.
`Cc1ccc(C)c2[nH]c(=O)c(CN(Cc3ccco3)C(=S)NCC3CCCO3)cc12` (stereo not drawn) gave HSF1 inhib 57, T cruzi repl 0, HIF activator -2, HSF1 activator 77* and Calb FLC 14.
Oc1c(C(Nc2ccccn2)c2cccnc2)cc(Cl)c2cccnc12 (stereo not drawn) was read as HSF1 inhib 1, T cruzi repl 55*, HIF activator 0, HSF1 activator 5 and Calb FLC -4.
For O=C(NCc1ccco1)c1ccc(N2CCCCC2)c([N+](=O)[O-])c1 the results were HSF1 inhib 13, T cruzi repl 27, HIF activator 0, HSF1 activator 19 and Calb FLC 3.
O=C(Nc1cccc(-c2csc(Nc3cccc(C(F)(F)F)c3)n2)c1)c1ccccc1 was read as HSF1 inhib -5, T cruzi repl 32, HIF activator 0, HSF1 activator -13 and Calb FLC 4.
For Cc1ccc(-c2nc(-c3ccccn3)no2)cc1 the results were HSF1 inhib -78*, T cruzi repl -8, HIF activator -4, HSF1 activator -80 and Calb FLC -23.
`O=C(Nc1ccc2oc(-c3ccccc3)nc2c1)c1cccs1` gave HSF1 inhib 44, T cruzi repl -3, HIF activator 6, HSF1 activator 93* and Calb FLC -2.
`CCCN1CCN(CCCNC(=S)Nc2ccc(OC)cc2)CC1` gave HSF1 inhib -3, T cruzi repl 12, HIF activator 0, HSF1 activator 0 and Calb FLC 2.
For Cc1cc(NC(=O)c2cc([N+](=O)[O-])cc([N+](=O)[O-])c2)no1 the results were HSF1 inhib -4, T cruzi repl 55*, HIF activator 0, HSF1 activator 4 and Calb FLC 21.
Screening S=c1[nH]c(-c2ccc(Br)cc2)cn1CCc1ccccc1 returned HSF1 inhib 26, T cruzi repl 0, HIF activator 2, HSF1 activator 62* and Calb FLC 3.
For CC(/C=C1\SC(=S)N(CCC(=O)Nc2ccccc2O)C1=O)=C\c1ccccc1 the results were HSF1 inhib -69*, T cruzi repl -14, HIF activator 0, HSF1 activator -69 and Calb FLC -1.
COc1cccc(N(C(=O)c2cccs2)c2nc3ccccc3s2)c1 was read as HSF1 inhib -67*, T cruzi repl 34, HIF activator 2, HSF1 activator -74 and Calb FLC inconclusive.
Screening Cc1ccccc1-n1c(-c2cccnc2)n[nH]c1=S returned HSF1 inhib 0, T cruzi repl -13, HIF activator 0, HSF1 activator 5 and Calb FLC -5.
For CC(C)c1nc(SCC(=O)Nc2c[nH]c(=O)[nH]c2=O)c2cnn(-c3ccccc3)c2n1 the results were HSF1 inhib -1, T cruzi repl -35, HIF activator 0, HSF1 activator 5 and Calb FLC 0.
Screening CCc1nnc(NC(=O)CSc2nnc(COc3ccccc3)n2-c2ccc(C)cc2)s1 returned HSF1 inhib 2, T cruzi repl 16, HIF activator -1, HSF1 activator 8 and Calb FLC 21.
For O=C(Cn1cnc2cc([N+](=O)[O-])ccc2c1=O)Nc1ccc(Br)cc1 the results were HSF1 inhib -8, T cruzi repl 68*, HIF activator 0, HSF1 activator -8 and Calb FLC 11.
CCCC(=O)NC(=S)Nc1ccc(NC(=O)C(C)C)c(OC)c1 was read as HSF1 inhib -6, T cruzi repl -5, HIF activator 0, HSF1 activator 3 and Calb FLC 1.
Screening O=C1CC(c2ccco2)CC(O)=C1C=Nc1cc(Cl)ccc1Cl (stereo not drawn) returned HSF1 inhib 5, T cruzi repl 0, HIF activator 0, HSF1 activator 11 and Calb FLC 7.
For N=c1c(-c2nc3ccccc3[nH]2)cc(C(=O)c2cccs2)nn1-c1ccccc1 the results were HSF1 inhib 7, T cruzi repl 72*, HIF activator 0, HSF1 activator 48 and Calb FLC -3.
For COc1ccc(-c2cc(C3CCN(c4ccc(C(C)=O)cc4[N+](=O)[O-])CC3)[nH]n2)cc1 the results were HSF1 inhib -29, T cruzi repl 63*, HIF activator 1, HSF1 activator -31 and Calb FLC -7.
For COc1ccc(/C=C(\NC(=O)c2ccco2)C(=O)Nc2ccc(C(C)=O)cc2)cc1 the results were Calb FLC -5.
For CC1CCCN(C(=O)CSc2nnc(-c3cccs3)o2)C1 (stereo not drawn) the results were HSF1 inhib 17, T cruzi repl 8, HIF activator 2, HSF1 activator 44 and Calb FLC -1.
Screening Cc1cnc(C(=O)OC(C)C(=O)Nc2ccc3c(c2)OCCO3)cn1 (stereo not drawn) returned HSF1 inhib -1, T cruzi repl -2, HIF activator 0, HSF1 activator 0 and Calb FLC -3.
`CC(C)CCNC(=O)c1sc2ccc(S(=O)(=O)N3CCCCC3)cc2c1N` gave HSF1 inhib 6, T cruzi repl -13, HIF activator 0, HSF1 activator 12 and Calb FLC 8.
For CCOC(=O)N1C(=O)[C@@](CC)(c2ccccc2)N1C(=O)OCC the results were HSF1 inhib -55*, T cruzi repl -4, HIF activator -1, HSF1 activator -65 and Calb FLC -4.
